Test results taken from ChEMBL document CHEMBL4261636, “Design of Y2 Receptor Selective and Proteolytically Stable PYY3-36 Analogues” (J Med Chem, 2018).

How the values were obtained:
[1] = target: T1, Neuropeptide Y receptor type 2 (Homo sapiens, UniProt P49146); experiment: Displacement of [125I]-PYY(1 to 36 residues) from human Y2R expressed in CHO cell membranes after 2 hrs by scintillation proximity assay
T1 sequence (P49146 whole entry): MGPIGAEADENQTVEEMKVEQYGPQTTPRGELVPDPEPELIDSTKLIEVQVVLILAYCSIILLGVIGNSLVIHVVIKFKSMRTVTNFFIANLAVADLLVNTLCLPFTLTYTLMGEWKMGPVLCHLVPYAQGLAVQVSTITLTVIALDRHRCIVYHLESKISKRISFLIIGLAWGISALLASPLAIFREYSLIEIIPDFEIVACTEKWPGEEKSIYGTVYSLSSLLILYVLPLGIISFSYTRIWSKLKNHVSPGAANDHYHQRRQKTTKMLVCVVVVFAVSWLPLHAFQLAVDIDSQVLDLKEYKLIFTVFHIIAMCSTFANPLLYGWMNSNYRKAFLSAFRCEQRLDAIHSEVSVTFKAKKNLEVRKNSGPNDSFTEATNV

[2] = Displacement of [125I]-PYY(1 to 36 residues) from mouse Y2R expressed in HEK293 cell membranes after 2 hrs by scintillation proximity assay
[3] = target: T2, Neuropeptide Y receptor type 5 (Mus musculus, UniProt O70342); experiment: Displacement of [125I]-PYY(1 to 36 residues) from mouse Y5R expressed in HEK293 cell membranes after 2 hrs by scintillation proximity assay
T2 sequence (O70342 whole entry): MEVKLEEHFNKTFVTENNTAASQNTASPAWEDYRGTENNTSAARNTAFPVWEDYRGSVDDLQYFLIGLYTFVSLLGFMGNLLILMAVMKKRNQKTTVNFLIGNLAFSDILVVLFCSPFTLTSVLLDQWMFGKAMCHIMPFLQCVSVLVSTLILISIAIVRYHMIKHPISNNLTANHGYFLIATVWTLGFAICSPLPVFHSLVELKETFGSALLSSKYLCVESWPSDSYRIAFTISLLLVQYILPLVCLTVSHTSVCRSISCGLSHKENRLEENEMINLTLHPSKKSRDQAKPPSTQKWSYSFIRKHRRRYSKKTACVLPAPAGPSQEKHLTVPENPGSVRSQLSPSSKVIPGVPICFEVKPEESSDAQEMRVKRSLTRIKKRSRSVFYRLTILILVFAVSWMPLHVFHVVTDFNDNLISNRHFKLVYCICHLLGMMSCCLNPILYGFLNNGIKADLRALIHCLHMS

[4] = target: T3, Neuropeptide Y receptor type 1 (Homo sapiens, UniProt P25929); experiment: Activation of human Y1R expressed in HEK293 cells assessed as inhibition of isoproterenol-induced increase in intracellular cAMP levels by calcium 5 dye-based FLIPR assay; type: functional, cell-based
T3 sequence (P25929 whole entry): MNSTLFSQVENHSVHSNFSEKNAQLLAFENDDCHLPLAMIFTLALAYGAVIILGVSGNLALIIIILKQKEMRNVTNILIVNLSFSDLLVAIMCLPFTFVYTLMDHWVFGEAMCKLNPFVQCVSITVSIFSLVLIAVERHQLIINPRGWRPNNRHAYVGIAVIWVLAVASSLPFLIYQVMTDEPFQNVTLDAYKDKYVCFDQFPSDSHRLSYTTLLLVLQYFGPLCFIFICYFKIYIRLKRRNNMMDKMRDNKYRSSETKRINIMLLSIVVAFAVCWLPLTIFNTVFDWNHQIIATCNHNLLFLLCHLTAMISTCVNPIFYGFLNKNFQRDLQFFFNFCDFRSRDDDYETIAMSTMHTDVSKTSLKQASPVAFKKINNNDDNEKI

[5] = target: T1, Neuropeptide Y receptor type 2; experiment: Activation of human Y2R expressed in HEK293 cells assessed as inhibition of isoproterenol-induced increase in intracellular cAMP levels by calcium 5 dye-based FLIPR assay; type: functional, cell-based
[6] = target: Neuropeptide Y receptor type 4 (Mus musculus, UniProt Q61041); experiment: Displacement of [125I]-PP from mouse Y4R expressed in HEK293 cell membranes after 2 hrs by scintillation proximity assay
[7] = Displacement of [125I]-PYY(1 to 36 residues) from mouse Y1R expressed in HEK293 cell membranes after 2 hrs by scintillation proximity assay
[8] = target: T3, Neuropeptide Y receptor type 1; experiment: Displacement of [125I]-PYY(1 to 36 residues) from human Y1R expressed in BHK-21 cell membranes after 2 hrs by scintillation proximity assay
[9] = target: Dipeptidyl peptidase 4 (Sus scrofa, UniProt P22411); experiment: Drug metabolism in minipig plasma assessed as DDP-4-meditaed GLP1(9 to 37 residues) formation by measuring half life at 1 uM by LC-MS analysis; type: ADME; settings: pig
Method in brief: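 Heparinized mini-pig plasma diluted 4:1 with 0.1 M PBS pH 7.4, pre-warmed 30 min at 37°C with peptide, then combined (1 uM final) and kept at 37°C. Aliquots taken at 5–300 min were quenched in 3 volumes methanol with internal standard, centrifuged and water-diluted. Analysed by ESI+ QTOF LC-MS against 20–2000 nM plasma calibrators, with %-remaining normalised to the 15 min sample; n = 3.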

Sequence of Neuropeptide Y receptor type 4 (Q61041 whole entry, the tested form may be a part): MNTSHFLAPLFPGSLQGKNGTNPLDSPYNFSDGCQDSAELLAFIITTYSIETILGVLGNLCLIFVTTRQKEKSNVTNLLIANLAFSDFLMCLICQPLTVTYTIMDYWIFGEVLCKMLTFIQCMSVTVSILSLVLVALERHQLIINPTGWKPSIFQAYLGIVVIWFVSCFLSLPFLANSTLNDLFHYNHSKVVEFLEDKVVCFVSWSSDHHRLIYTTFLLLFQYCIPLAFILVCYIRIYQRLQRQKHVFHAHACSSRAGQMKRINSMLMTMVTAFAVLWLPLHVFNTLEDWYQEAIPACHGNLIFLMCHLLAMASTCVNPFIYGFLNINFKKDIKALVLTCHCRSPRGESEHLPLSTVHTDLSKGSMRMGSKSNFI
Sequence of Dipeptidyl peptidase 4 (P22411 whole entry, the tested form may be a part): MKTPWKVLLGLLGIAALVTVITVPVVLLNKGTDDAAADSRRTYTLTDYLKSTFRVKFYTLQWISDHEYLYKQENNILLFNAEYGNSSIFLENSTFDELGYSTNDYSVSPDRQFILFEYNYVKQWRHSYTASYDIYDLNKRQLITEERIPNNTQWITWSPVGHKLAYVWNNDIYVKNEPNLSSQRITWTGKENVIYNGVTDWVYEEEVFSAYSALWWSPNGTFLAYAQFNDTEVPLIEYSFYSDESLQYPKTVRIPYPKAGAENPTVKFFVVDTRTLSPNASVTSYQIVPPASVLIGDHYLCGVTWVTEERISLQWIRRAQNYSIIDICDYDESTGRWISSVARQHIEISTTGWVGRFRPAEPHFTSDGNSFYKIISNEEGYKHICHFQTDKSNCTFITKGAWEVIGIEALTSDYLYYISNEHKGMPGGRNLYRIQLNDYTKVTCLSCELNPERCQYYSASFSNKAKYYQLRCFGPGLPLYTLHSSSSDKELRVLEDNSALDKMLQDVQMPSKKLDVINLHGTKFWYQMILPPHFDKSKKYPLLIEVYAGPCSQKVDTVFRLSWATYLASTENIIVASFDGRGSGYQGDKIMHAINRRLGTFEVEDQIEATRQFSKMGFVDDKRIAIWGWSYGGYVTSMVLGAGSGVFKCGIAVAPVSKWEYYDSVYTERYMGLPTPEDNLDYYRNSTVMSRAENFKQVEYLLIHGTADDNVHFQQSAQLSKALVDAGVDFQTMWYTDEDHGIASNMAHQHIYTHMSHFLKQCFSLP

| SMILES | Ki [1] [nM] | IC50 [2] [nM] | pIC50 [2] | EC50 [3] [nM] | EC50 ([4]; read-out: EC50) [nM] | EC50 ([4]; read-out: pEC50 (converted)) [nM] | EC50 ([5]; read-out: EC50) [nM] | EC50 ([5]; read-out: pEC50 (converted)) [nM] | EC50 [6] [nM] | IC50 [7] [nM] | pIC50 [7] | Ki [8] [nM] | t1/2 [9] [min] |
| --- | --- | --- | --- | --- | --- | --- | --- | --- | --- | --- | --- | --- | --- |
| CC[C@H](C)[C@H](NC(=O)[C@H](Cc1ccc(O)cc1)NC(=O)[C@H](CCCNC(=N)N)NC(=O)[C@H](CCCNC(=N)N)NC(=O)[C@H](CC(C)C)NC(=O)[C@H](CC(=O)O)NC(=O)[C@H](C)NC(=O)[C@H](C)NC(=O)[C@H](Cc1ccc(O)cc1)NC(=O)[C@H](CCC(N)=O)NC(=O)[C@H](C)NC(=O)[C@H](CCSC)NC(=O)[C@H](CCC(N)=O)NC(=O)[C@H](CCC(=O)O)NC(=O)[C@@H]1CCCN1C(=O)[C@@H](NC(=O)[C@H](C)NC(=O)[C@H](CC(N)=O)NC(=O)[C@H](CC(=O)O)NC(=O)CNC(=O)[C@@H]1CCCN1C(=O)[C@H](Cc1ccc(O)cc1)NC(=O)[C@@H](NC(=O)[C@@H]1CCCN1C(=O)[C@H](CCC(=O)O)NC(=O)[C@H](CC(C)C)NC(=O)[C@@H]1CCCN1C(=O)[C@H](C)N)C(C)C)[C@@H](C)O)C(=O)N[C@@H](CC(N)=O)C(=O)N[C@@H](CCSC)C(=O)N[C@@H](CC(C)C)C(=O)N[C@H](C(=O)N[C@@H](CCCNC(=N)N)C(=O)N1CCC[C@H]1C(=O)N[C@@H](CCCNC(=N)N)C(=O)N[C@@H](Cc1ccc(O)cc1)C(=O)O)[C@@H](C)O | 5000 | > 1000 | < 6 | 2.5 | > 30 | > 31.6 | > 30 | > 31.6 | 0.1 | 10 | 8 | 50 | – |
| CC[C@H](C)[C@H](NC(=O)[C@H](Cc1ccccc1)NC(=O)[C@H](CCC(=O)O)NC(=O)[C@H](CCCCN)NC(=O)[C@H](C)NC(=O)[C@H](C)NC(=O)[C@H](CCC(N)=O)NC(=O)CNC(=O)[C@H](CCC(=O)O)NC(=O)[C@H](CC(C)C)NC(=O)[C@H](Cc1ccc(O)cc1)NC(=O)[C@H](CO)NC(=O)[C@H](CO)NC(=O)[C@@H](NC(=O)[C@H](CC(=O)O)NC(=O)[C@H](CO)NC(=O)[C@@H](NC(=O)[C@H](Cc1ccccc1)NC(=O)[C@@H](NC(=O)CNC(=O)[C@H](CCC(=O)O)NC(=O)[C@H](C)NC(=O)[C@@H](N)Cc1c[nH]cn1)[C@@H](C)O)[C@@H](C)O)C(C)C)C(=O)N[C@@H](C)C(=O)N[C@@H](Cc1c[nH]c2ccccc12)C(=O)N[C@@H](CC(C)C)C(=O)N[C@H](C(=O)N[C@@H](CCCCN)C(=O)NCC(=O)N[C@@H](CCCN=C(N)N)C(=O)NCC(=O)O)C(C)C | – | – | – | – | – | – | – | – | – | – | – | – | 46 |
